Hit rate of the full screen: of about 330,000 compounds, about 1,100 (0.33%) were called active.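 Rule for the calls: active = versus positive control, 20 µM dose yields 30% or more activation; inactive = the rest.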 For the sample, actives were picked, then their nearest neighbours and some compounds at random.
Assay: activators of adaptive XBP1 UPR arm, primary screen, cell-based, CHO-XBP1 luciferase reporter, luminescence, uHTS (AID 463104);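 note: 100% = tunicamycin at 10 µg/mL and 0% = DMSO only wells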
Settings: IRE1-XBP1 UPR activation, at 20 µM, hits give high values, percent of tunicamycin response, DMSO as zero
Outline: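 Signal: luciferase luminescence; Assay system: CHO-XBP1 luciferase reporter cells; Amount: one thousand reporter cells per well; Dosing: 20 µM single concentration, DMSO 1%; Benchmarks: high control tunicamycin 10 µg/mL final, low control DMSO vehicle only; Schedule: 6 h compound exposure at 37 °C, 5% CO2; Evaluation: percent activation relative to tunicamycin reference.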
With `CC(C(=O)Nc1ccc(Cl)cc1Cl)N1CC=C(c2ccccc2)CC1` (stereo not given) the activation was -1.2% (inactive). In the case of `COc1cc(Cn2c(N)c(C(=O)NCc3ccco3)c3nc4ccccc4nc32)cc(OC)c1OC`, the activation was 35.8% (active). With `COC(=O)C1=C(c2ccccc2)C[C@@H]2CC[C@H]1N2C(=O)NCc1ccco1` the activation was 1.2% (inactive). With `CCOC(=O)c1c(N)n(Cc2ccccc2)c2nc3ccccc3nc12` the activation was 2.64% (inactive). In the case of `CNC(=O)O/N=C(\N)Cc1csc2ccc(Cl)cc12`, the activation was 0.76% (inactive).
